Results from PubChem BioAssay.
Activity calls are given as the source filed them.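 Rule for the calls, unless noted: active = visually confirmed hit in the image check and inhibition above 20%; inconclusive = visually confirmed hit but inhibition not above 20%; inactive = no visual hit in the image check.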

Columns and labels:
[1] = inhibitors of TNFa-induced NFkB p65 translocation, primary screen, imaging, HUVEC, MLSMR starter and 10KST1 sets (AID 438;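 active = inhibition above 20% together with a positive visual image hit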;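 note: compound added about 3h40 before a 20 min TNFalpha stimulation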;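 for inhibition: signal is the nuclear over cytoplasmic p65 intensity ratio per well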); settings: HUVEC TNFa-induced p65 nuclear translocation; cell count: measured here: nuclei count (cytotoxicity indicator), at 2.08 µM; inhibition: at 2 µM, stronger effect = higher value, 0% TNFa-plus-vehicle, 100% no-TNFa wells
[2] = reduction of polyQ htt aggregates in cells – imaging, exon1htt(103Q)mCFP cells, high-content imaging, primary screen (AID 483;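 active = visual image review flags a hit and inhibition of aggregation exceeds 20%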;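 note: compound exposure lasted 3 days before fixation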;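 for nuclei count: percent of the per-plate median nuclei count of sample wells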); settings: exon1htt(103Q)mCFP cell line, aggregate imaging, at 2 µM; inhibition of aggregation: stronger effect = higher value; nuclei count: measured here: cell count, toxicity
[3] = endothelial E-selectin expression blockers – imaging, HUVEC, immunofluorescence, MLSMR starter and 10KST1 sets, primary screen (AID 487); settings: HUVEC TNFalpha-induced E-selectin immunofluorescence imaging, at 2 µM; inhibition: stronger effect = higher value; nuclei count: measured here: cell number, toxicity;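 for inhibition: signal is fraction of cell area covered by stained E-selectin grains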;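 for nuclei count: 100% = median nuclei count of all wells on the same plate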
[4] = molecular target: Voltage-gated potassium channel subunit beta-2 (Rattus norvegicus) (UniProt P62483); test: inhibitors of rat Kvbeta2 reductase activity – biochemical, NADPH fluorescence, primary screen (AID 622;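 active = fluorescence slope higher than the sample average by over 3 SD, cut at about -0.22 in these data, passing the limit was not always enough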;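 note: slope of raw intensity against log time taken from 70 to 1610 s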); settings: recombinant KvBeta, 4-cyanobenzaldehyde reduction, at 10 µM, stronger effect = higher value
[5] = molecular target: Voltage-gated potassium channel subunit beta-2 (Rattus norvegicus) (UniProt P62483); test: enhancers of rat Kvbeta2 NADPH turnover – biochemical, NADPH fluorescence, primary screen (AID 623;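 active = NADPH fluorescence slope more negative than the mean of all samples by about 3 SD, 99.7% confidence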;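 note: fluorescence intensity change per second fitted from 20 to 320 s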); settings: Recombinant KvBeta, NADPH fluorescence decrease slope, 10 min; at 10 µM; stronger effect = lower value
[6] = molecular target: Muscarinic acetylcholine receptor M4 (Homo sapiens) (UniProt P08173); test: M4-linked GIRK flux change, two-sided – cell-based, HEK293 M4/GIRK, thallium flux, BTC-AM, M4 allosteric agonist project, primary screen (AID 625;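 active = fluorescence slope after compound addition differing from the mean of all tested samples at 99.7% confidence, mostly higher but some lower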;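 note: thallium influx through GIRK channels coupled to M4 in HEK293 cells with BTC-AM dye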); settings: at 10 µM, actives lie on both sides
How it was run: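 Material: M4/GIRK1/GIRK2 stable HEK293 cell line. Medium: pH 7.3 thallium assay buffer. Dosing: single compound concentration, 10 µM final. Schedule: 1 h dye loading, 2 min kinetic read. Measured by: kinetic fluorescence with BTC-AM dye. Read-out: post-addition slope, 15–24 s, of baseline-normalized fluorescence. Benchmarks: carbachol and DMSO controls.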

[7] = blockers of RIG-like receptor reporter activation – cell-based, Sendai virus stimulus, luciferase, 10K MLSCN set, TLR/RLR signaling modifier project, primary screen (AID 602276;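 active = inhibition at or above 50% at 10 µM; inactive = inhibition below 50%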;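 note: firefly luciferase from ISG56 promoter only with Renilla not read in this screen; 0% = Sendai virus plus DMSO and 100% = medium plus DMSO without virus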); settings: HEK293 RL24 IRF3 luciferase reporter, at 10 µM, stronger effect = higher value
[8] = TLR3 IRF3 reporter activation blockers – cell-based, poly I:C stimulus, luciferase, 10K MLSCN set, primary screen (AID 602277;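 active = inhibition of the reporter signal at or above 50%; inactive = inhibition below 50%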); settings: HEK293-TLR3 RL24 IRF3 luciferase reporter, at 10 µM, stronger effect = higher value

Sequence of Voltage-gated potassium channel subunit beta-2 (Rattus norvegicus) (P62483 whole entry, looked up): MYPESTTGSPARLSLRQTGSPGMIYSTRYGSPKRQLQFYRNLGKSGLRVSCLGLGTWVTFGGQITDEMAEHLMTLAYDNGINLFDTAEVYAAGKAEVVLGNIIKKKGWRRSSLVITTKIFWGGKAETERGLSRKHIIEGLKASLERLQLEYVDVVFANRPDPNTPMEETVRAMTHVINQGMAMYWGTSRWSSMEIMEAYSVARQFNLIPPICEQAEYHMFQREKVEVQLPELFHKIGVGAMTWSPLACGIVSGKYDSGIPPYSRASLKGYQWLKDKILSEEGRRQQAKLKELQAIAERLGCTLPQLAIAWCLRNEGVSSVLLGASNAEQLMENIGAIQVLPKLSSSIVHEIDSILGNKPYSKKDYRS
Sequence of Muscarinic acetylcholine receptor M4 (Homo sapiens) (P08173 whole entry, looked up): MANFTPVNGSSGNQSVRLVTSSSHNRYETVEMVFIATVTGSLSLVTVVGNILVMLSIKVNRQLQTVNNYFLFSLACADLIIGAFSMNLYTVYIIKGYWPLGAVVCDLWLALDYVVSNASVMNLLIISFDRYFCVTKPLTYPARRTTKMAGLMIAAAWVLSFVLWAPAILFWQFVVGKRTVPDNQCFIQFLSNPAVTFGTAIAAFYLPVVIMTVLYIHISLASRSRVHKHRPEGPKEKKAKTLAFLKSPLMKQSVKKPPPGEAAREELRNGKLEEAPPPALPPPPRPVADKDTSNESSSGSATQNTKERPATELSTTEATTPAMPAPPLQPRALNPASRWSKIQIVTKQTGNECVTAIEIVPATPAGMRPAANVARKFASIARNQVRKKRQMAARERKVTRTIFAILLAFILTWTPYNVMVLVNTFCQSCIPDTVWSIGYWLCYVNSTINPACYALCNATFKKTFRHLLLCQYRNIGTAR

Compound | cell count [1] | inhibition [1] | inhibition of aggregation [2] | nuclei count [2] | inhibition [3] | nuclei count [3] | fluorescence slope [4] | NADPH fluorescence slope [5] | fluorescence slope [6] | inhibition [7] | inhibition [8]
Nc1nc(C2C(=O)CCCC2=O)cs1 | 391 | -16.3% (inactive) | -1.6% (inactive) | 103% | -93.1% (inactive) | 148% | -0.511 (inactive) | -9.1e-05 (inactive) | 0.00345 (inactive) | 8.39% (inactive) | 2.35% (inactive)
O=C(c1cc2ccccc2oc1=O)N1CCSC1c1ccco1 (stereo not drawn) | 310 | 5.3% (inactive) | 3.2% (inactive) | 102% | -24.5% (inactive) | 112% | -0.398 (inactive) | -9.8e-05 (inactive) | 0.00556 (inactive) | 12.5% (inactive) | 22% (inactive)
O=C(CSc1nnc(-c2cccs2)o1)N1CCOCC1 | 280 | -13.9% (inactive) | -11.6% (inactive) | 88.7% | -6.3% (inactive) | 118% | -0.539 (inactive) | -3.4e-05 (inactive) | 0.0054 (inactive) | -8.48% (inactive) | -10.8% (inactive)
COc1ccc2c(=O)c3c(=O)n(Cc4ccco4)c(C(C)C)nc3oc2c1 | 436 | -3.9% (inactive) | -10.1% (inactive) | 91.7% | -15.2% (inactive) | 107% | -0.564 (inactive) | -2.1e-05 (inactive) | 0.00474 (inactive) | 4.04% (inactive) | 9.95% (inactive)
CSc1nc(N2CCOCC2)c2c(c1C#N)CCCCC2 | 690 | -11.9% (inactive) | -18.9% (inactive) | 117% | -4.6% (inactive) | 111% | -0.579 (inactive) | 2.1e-05 (inactive) | 0.00519 (inactive) | 23% (inactive) | 27.5% (inactive)
CC(C)(C)NC(=O)Cn1nnc(-c2cccs2)n1 | 238 | 6.4% (inactive) | 23.3% (inactive) | 99% | -3.4% (inactive) | 85.2% | -0.508 (inactive) | -1.3e-05 (inactive) | 0.00413 (inactive) | 1.59% (inactive) | -13% (inactive)
COc1cccc(N2CCN(c3c4c(nc5ncnn35)CCC4)CC2)c1 | 468 | 17.4% (inactive) | -4.1% (inactive) | 102% | 2.7% (inactive) | 109% | -0.558 (inactive) | -5.9e-05 (inactive) | 0.00591 (inactive) | 0.933% (inactive) | -39.1% (inactive)
COc1cc(NC(=O)Cc2nn(C)c(=O)c3ccccc23)cc(OC)c1 | 693 | -14.8% (inactive) | -21.4% (inactive) | 106% | -39% (inactive) | 108% | -0.585 (inactive) | -4.8e-05 (inactive) | 0.00514 (inactive) | -12.7% (inactive) | -56.4% (inactive)
O=C(CCN1CCN(c2ccc(F)cc2)CC1)Nc1ccccc1F | 315 | -2.1% (inactive) | 34.9% (active) | 84.8% | 19.6% (inactive) | 87.8% | -0.446 (inactive) | 0.000136 (inactive) | 0.00622 (inactive) | 16.9% (inactive) | 24.9% (inactive)
O=C(CSc1nnc(Cn2cnc3ccccc32)o1)c1ccccc1 | 672 | 3% (inactive) | -1.5% (inactive) | 92.9% | 82.5% (inactive) | 52% | -0.464 (inactive) | -3.7e-05 (inactive) | 0.00662 (inactive) | 7.52% (inactive) | -3.02% (inactive)
CCc1ccc(NS(=O)(=O)c2cccs2)cc1 | 421 | 4.3% (inactive) | -18.3% (inactive) | 105% | -82% (inactive) | 109% | -0.634 (inactive) | 3e-06 (inactive) | 0.00357 (inactive) | -6.86% (inactive) | -9.13% (inactive)
O=C(CN1C(=O)CC(c2ccccc2)=Nc2ccccc21)NCc1ccco1 | 255 | -21.4% (inactive) | 6.1% (inactive) | 74% | 27.6% (inactive) | 77.1% | -0.546 (inactive) | -4.6e-05 (inactive) | 0.00578 (inactive) | 17.2% (inactive) | 18.1% (inactive)
COc1cccc(-c2noc(CCC(=O)NC3CCCCC3)n2)c1 | 433 | -12.7% (inactive) | -6.8% (inactive) | 112% | -39.4% (inactive) | 108% | -0.461 (inactive) | -4.1e-05 (inactive) | 0.00539 (inactive) | 11% (inactive) | 15.2% (inactive)
c1ccc(-c2csc(N3CCCCCC3)n2)cc1 | 403 | 7.3% (inactive) | -6.8% (inactive) | 112% | -77.2% (inactive) | 110% | -0.551 (inactive) | 9.4e-06 (inactive) | 0.0048 (inactive) | -82.9% (inactive) | -160% (inactive)
CSC1CCCCC1(O)CSc1nc2c(cc1C#N)CCCC2 (stereo not drawn) | 306 | -7.4% (inactive) | 9% (inactive) | 87% | -111% (inactive) | 78.9% | -0.411 (inactive) | 1e-05 (inactive) | 0.00633 (inactive) | 21.3% (inactive) | 13.8% (inactive)
CCOC(=O)N1CCN(C(=O)c2ccc(N3C(=O)CCC3=O)cc2)CC1 | 503 | -1.2% (inactive) | 0.2% (inactive) | 108% | 15.8% (inactive) | 68.3% | -0.266 (inactive) | -2.7e-05 (inactive) | 0.00679 (inactive) | -5.15% (inactive) | 18.1% (inactive)
Cc1[nH]c(=O)[nH]c(=O)c1S(=O)(=O)Nc1ccc(Oc2ccccc2)cc1 | 638 | -3.2% (inactive) | -7.6% (inactive) | 117% | -25.8% (inactive) | 107% | -0.574 (inactive) | -2.9e-05 (inactive) | 0.00503 (inactive) | 19.8% (inactive) | 24.8% (inactive)
O=C(CCCCCn1c(SCc2ccncc2)nc2ccccc2c1=O)NCc1ccco1 | 458 | -10.3% (inactive) | -29.8% (inactive) | 109% | -25.1% (inactive) | 94.5% | -0.498 (inactive) | -1.1e-05 (inactive) | 0.00498 (inactive) | 8.7% (inactive) | 15.5% (inactive)
Cc1cccc2cc(CN(Cc3nnnn3C3CCCC3)C3CCCCC3)c(=O)[nH]c12 | 349 | 5.8% (inactive) | -3.3% (inactive) | 99.1% | -44% (inactive) | 106% | -0.466 (inactive) | 4.8e-05 (inactive) | 0.00597 (inactive) | 7.22% (inactive) | 21.3% (inactive)
O=S(=O)(NCC(O)COCc1ccco1)c1cccs1 (stereo not drawn) | 297 | 8% (inactive) | -14.1% (inactive) | 108% | 1.6% (inactive) | 97.5% | -0.587 (inactive) | -3.7e-05 (inactive) | 0.00581 (inactive) | 2.99% (inactive) | 8.32% (inactive)
COc1cccc(CNC(=O)C2CCN(S(=O)(=O)c3ccc(F)cc3)CC2)c1 | 603 | 9.6% (inactive) | 5.3% (inactive) | 103% | -47.8% (inactive) | 123% | -0.553 (inactive) | -5.5e-05 (inactive) | 0.00553 (inactive) | 19.5% (inactive) | 20.1% (inactive)
CC(=O)Nc1ccc(S(=O)(=O)n2cnc(C)c2)cc1 | 697 | -10.2% (inactive) | -20.6% (inactive) | 99.8% | -26.8% (inactive) | 118% | -0.584 (inactive) | 4.1e-05 (inactive) | 0.0072 (inactive) | -6.5% (inactive) | -8.68% (inactive)
CCOc1ccccc1NC(=O)N1CCCC1C(=O)Nc1nnc(CC)s1 (stereo not drawn) | 599 | -0.7% (inactive) | -35.9% (inactive) | 63.6% | -86% (inactive) | 98.7% | -0.296 (inactive) | -3.1e-05 (inactive) | 0.00525 (inactive) | 1.66% (inactive) | 12.7% (inactive)
CCn1cc(C(=O)N2CCN(C(=O)c3ccco3)CC2)c2cc(OC)c(OC)cc2c1=O | 235 | -2.3% (inactive) | -10% (inactive) | 105% | -55.5% (inactive) | 121% | -0.515 (inactive) | 8.7e-05 (inactive) | 0.00709 (inactive) | 13.9% (inactive) | 15.4% (inactive)
CCS(=O)(=O)c1nc2ccccc2n1CC(=O)N1CCOCC1 | 581 | -4.1% (inactive) | -22.2% (inactive) | 95.9% | -85.4% (inactive) | 98.1% | -0.589 (inactive) | -3e-05 (inactive) | 0.00736 (inactive) | 16.1% (inactive) | 10.7% (inactive)
c1ccc2c3nnc4n(c-3nc2c1)CCCS4 | 472 | 4.1% (inactive) | 0.4% (inactive) | 101% | 17.9% (inactive) | 112% | -0.444 (inactive) | -2.5e-05 (inactive) | 0.00387 (inactive) | -12.6% (inactive) | -19.6% (inactive)
O=C(CCCn1c(=O)c2sccc2n(CC(=O)NCc2ccco2)c1=O)NCc1ccco1 | 263 | 2.8% (inactive) | -6.2% (inactive) | 98.5% | -49.2% (inactive) | 117% | -0.567 (inactive) | -5.7e-05 (inactive) | 0.00613 (inactive) | 13.9% (inactive) | 15% (inactive)
c1cnn(-c2cc(N3CCOCC3)ncn2)c1 | 301 | -5% (inactive) | 20.4% (inactive) | 85.2% | 2.8% (inactive) | 101% | -0.5 (inactive) | 7.1e-05 (inactive) | 0.0047 (inactive) | -15.2% (inactive) | -21.2% (inactive)
